Compound activity from PubChem.
A selection: hits, their analogues and other compounds. The true share with any hit is near 2.4%.
Calb FLC = C. albicans growth inhibition with fluconazole, primary screen, CaCi-2 strain, Alamar Blue fluorescence; C. albicans CaCi-2 (fluconazole-resistant clinical isolate) + fluconazole, 48 h; growth inhibition, % (test concentration not listed); 0.57% of 300,000 active;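 active = growth inhibition above about 58% in most replicates, limit read from the data, passing the limit was not always enough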;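 note: all wells also contain fluconazole at 8 µg/ml as a sub-toxic cotreatment; 0% = median of DMSO wells and 100% = median of geldanamycin control wells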
Insulin prom up = insulin promoter activators in MIN6 cells, imaging, high-content screening, mouse beta cells; MIN6 insulin promoter-GFP reporter; active compounds read high; z-score at 5 µM; 0.3% of 190,000 active; AID 1625, 2009;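 active = z-score above 3 at 5 µM with at least 500 cells counted in the well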
beta cell repl = inducers of MIN6 beta-cell proliferation, primary screen, ATP luminescence, uHTS; MIN6 cells proliferation, ATPlite luminescence, 48 h; cells starved in 0.2% serum; 100% = growth in 10% serum; proliferation, % at 10 µM; 0.29% of 330,000 active;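 active = compounds whose signal lies at least 3.5 SD above the mean of all wells on their plate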;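 note: 0% = DMSO-treated cells in low-serum medium and 100% = 10% serum control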
SR-BI uptake up = activators of SR-BI mediated DiI-HDL uptake, primary screen, ldlA[mSR-BI] CHO cells, DiI fluorescence; activation, % at 12.5 µM; 0.096% of 320,000 active; 3 h; 100 = double the neutral-control signal;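 active = mean replicate activation of at least 60% and every replicate at or above 60%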;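 note: 0% = median plate neutral-control signal and 100% = twice that signal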
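Material – SR-BI-overexpressing, LDLR-lacking CHO cells · Medium – BSA-supplemented, HEPES-buffered Ham's F12, pH 7.4 · Doses – single concentration · Times – compound with DiI-HDL co-incubation, 3 h at 37 °C · Measured by – bottom-read fluorescence, 550/595 nm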
SR-BI DiI inh = inhibitors of SR-BI mediated HDL lipid uptake, primary screen, ldlA[mSR-BI] cells, fluorescence, single point | Scavenger receptor class B member 1 (Mus musculus), Q61009 | ldlA[mSR-BI] CHO cells, DiI-HDL uptake fluorescence, 3 h | inhibition, % at 12.5 µM | 0.96% of 320,000 active;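 active = mean replicate inhibition of at least 70% and a set share of replicates each scoring 70 or more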;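 note: 0% = median of neutral control wells and 100% = median of positive control wells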
HTR2A ag = mouse Htr2a agonists via beta-arrestin recruitment, primary screen, cell-based, luminescence; AID 624169, 2012; CHO-K1 mHTR2A beta-arrestin complementation; percent of 30 µM serotonin response; activation, % at 7.6 µM; 0.66% of 360,000 active; 5-hydroxytryptamine receptor 2A (Mus musculus), P35363;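 active = activation above a run cutoff, the mean activation of all tested compounds plus 3 SD, cut at about 14% in these data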;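 note: 0% = plate median of compound wells and 100% = 30 µM serotonin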
OPRM1 ag = OPRM1 agonists via beta-arrestin recruitment, confirmation, counter-screen for mouse HTR2A agonist project, cell-based, luminescence, single concentration; shares compounds with HTR2A ag; U2OS OPRM1 beta-arrestin PathHunter; DMSO 0%, DAMGO 9.3 µM 100%; activation, % at 9.3 µM; 5.3% of 2,300 active; AID 624380, 2012;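 active = mean activation above the mean of DMSO-only wells plus 3 SD, cut at about 0.5% in these data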
Target sequence (P35372 whole entry, looked up): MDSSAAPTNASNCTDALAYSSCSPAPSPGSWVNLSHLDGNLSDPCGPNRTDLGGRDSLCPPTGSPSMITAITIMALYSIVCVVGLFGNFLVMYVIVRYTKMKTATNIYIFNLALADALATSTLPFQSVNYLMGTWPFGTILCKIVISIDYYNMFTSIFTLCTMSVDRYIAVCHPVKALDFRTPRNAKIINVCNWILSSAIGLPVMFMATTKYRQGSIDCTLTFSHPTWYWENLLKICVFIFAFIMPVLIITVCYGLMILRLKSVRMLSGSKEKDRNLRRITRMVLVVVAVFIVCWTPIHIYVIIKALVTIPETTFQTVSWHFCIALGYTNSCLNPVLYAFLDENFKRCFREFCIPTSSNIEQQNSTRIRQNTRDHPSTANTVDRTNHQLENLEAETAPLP
HTR2A ag conf = mouse HTR2A agonists, beta-arrestin recruitment, confirmation, cell-based, luminescence, CHO-K1 PathHunter, triplicate. shares compounds with HTR2A ag. DMSO 0%, 30 µM serotonin 100%. activation, % at 7.6 µM. 19% of 2,300 active. AID 624381, 2012;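 active = mean activation across triplicates above the hit threshold derived in the original primary screen, cut at about 15% in these data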
* = called active by the depositor; x = no result shown.

SMILES	Calb FLC	Insulin prom up	beta cell repl	SR-BI uptake up	SR-BI DiI inh	HTR2A ag	OPRM1 ag	HTR2A ag conf
Cc1cccc(CCNC(=O)C2CCCN(S(=O)(=O)c3cnc[nH]3)C2)c1 (stereo not given)	1.9	-0.98	0.9	4.3	-4.3	14.6*	-0.7	-5.4
CC(=O)Nc1ccc(-c2csc(N/N=C(/C)c3ccccc3)n2)cc1	-5.3	0.07	-2.1	-67.0	67.0	-3.7	x	x
COc1cc(NS(=O)(=O)c2ccc(-n3cccn3)cc2)cc(OC)c1	x	x	x	x	x	2.6	x	x
O=C(Nc1ccc(C(=O)O)cc1)/C(=C\c1cccc([N+](=O)[O-])c1)NC(=O)c1ccc(Br)o1	5.3	-0.33	-0.5	13.8	-13.8	1.8	x	x
Cc1nn(C)c(C(=O)Nc2ccn(C34CC5CC(CC(C5)C3)C4)n2)c1[N+](=O)[O-]	-5.2	0.86	-0.4	-12.3	12.3	15.1*	-0.3	11.5
O=C(CNC(=S)NC(=O)c1cccc([N+](=O)[O-])c1)c1ccccc1	19.4	x	1.0	-0.3	0.3	-2.6	x	x
C[C@@H]1ON(C)[C@H]2C[C@H]3c4[nH]c5ccccc5c4CCN3C[C@@H]12	x	x	x	x	x	21.7*	0.0	13.3
CN(C)c1ncnc2c1ccn2C1OC(CO)C(O)C1O (stereo not given)	x	x	x	16.8	-16.8	-0.8	x	x
COCCN(C(=O)COC(=O)C1CCCCC1)c1c(N)n(Cc2ccccc2)c(=O)[nH]c1=O	x	x	x	x	x	16.0*	-0.6	-4.2
COCC(=O)Nc1cc([N+](=O)[O-])ccc1OC	13.4	0.61	-1.9	2.3	-2.3	43.9*	-0.7	-4.9
COc1cc(/C=C/C(=O)Nc2ccncc2)cc(OC)c1OC	-7.4	-0.29	0.0	-36.1	36.1	4.1	x	x
CCc1nnc(NC(=O)COc2ccc(N(C)S(=O)(=O)c3ccc(C)cc3)cc2)s1	35.3	0.05	x	-20.6	20.6	-0.4	x	x
O=C(O)C1CSC(c2ccc3c(c2)OCO3)N1 (stereo not given)	7.4	-0.6	-4.5	-2.4	2.4	15.8*	-0.8	-4.7
CC1(C)Oc2ccc(C(=O)N/N=C/c3ccc(O)cc3)cc2NC1=O	-0.4	x	0.0	x	x	2.2	x	x
OC[C@H]1O[C@H](OC[C@H]2OC(O)[C@H](O)[C@@H](O)[C@@H]2O)[C@H](O)[C@@H](O)[C@@H]1O (stereo not given in full)	x	x	6.1	21.6	-21.6	-2.2	x	x
COC(=O)c1ccc2nc(-c3ccccc3)c(Cc3ccc(C)cc3)n2c1	x	x	x	x	x	-1.9	x	x
Cc1csc2c(N3CCC(C(=O)O)CC3)ncnc12	-6.6	-0.07	-1.4	-3.2	3.2	0.6	x	x
O=C(O)C1CCCCC1C(=O)NCCc1ccc(Cl)cc1 (stereo not given)	0.4	1.18	2.6	-17.7	17.7	6.8	x	x
CCOc1ccc(CNC(=O)CS(=O)(=O)Cc2nc(-c3ccc(OC)cc3)oc2C)cc1	-4.6	x	0.8	-51.3	51.3	19.6*	-0.3	0.0
CC1CCCN(C2(O)C(=O)Nc3ccc([N+](=O)[O-])cc32)C1 (stereo not given)	-4.2	x	0.3	-15.6	15.6	17.5*	-0.5	-2.5
CCCCNc1c(-c2ccc(OC)c(SC(C)CC)c2)nc2cc(C)ccn12 (stereo not given)	x	x	-6.3	-45.5	45.5	-8.6	x	x
O=C(NCCN1CCC(Cc2ccccc2)CC1)C1CCCN(S(=O)(=O)c2cnc[nH]2)C1 (stereo not given)	-0.6	-0.73	-2.9	-1.5	1.5	-7.2	x	x
O=C(O)C1CCCCC1C(=O)NCCc1cccc(Cl)c1 (stereo not given)	0.0	x	-1.4	5.9	-5.9	34.6*	-0.4	-0.8
CCCN[C@H]1CCc2nc(N)sc2C1	-4.5	x	-5.4	10.2	-10.2	59.9*	-0.2	142.1*
CCn1ccc2cc(OC)ccc2c1=S	-39.9	0.98	-3.8	-8.2	8.2	2.8	x	x
SMILES	Calb FLC	Insulin prom up	beta cell repl	SR-BI uptake up	SR-BI DiI inh	HTR2A ag	OPRM1 ag	HTR2A ag conf
Cn1nccc1C(=O)Nc1nnc(C2CC2)s1	5.0	x	-0.7	30.6	-30.6	15.4*	-0.4	3.3
Cc1ccccc1C(=O)Nc1ccnc(-c2ccncc2)n1	20.6	0.4	4.7	-2.6	2.6	19.5*	0.0	1.3
COCCn1c(C)cc(C(=O)COC(=O)c2ccc(Cl)c(S(N)(=O)=O)c2)c1C	-8.7	x	-5.3	-49.4	49.4	-11.4	x	x
C=CCc1cccc(/C=N/NC(=O)CNc2ccccc2)c1O	-5.6	-0.11	-5.5	-21.3	21.3	-8.0	x	x
O=C(CSc1ccc([N+](=O)[O-])cn1)Nc1cc(C(F)(F)F)ccc1N1CCOCC1	0.1	x	-0.1	-22.9	22.9	-8.4	x	x
Cc1c(C)c2ccc(OC(C)C(=O)NCCCN3CCOCC3)c(C)c2oc1=O (stereo not given)	-4.7	x	-0.7	-1.6	1.6	7.3	x	x
C1CCC(c2nn3c(-c4n[nH]c5c4CCC5)nnc3s2)CC1	-6.8	-0.57	-1.2	-11.8	11.8	3.7	x	x
CCn1cc(/C=N\NC(=O)C2(C)CC2(Cl)Cl)c(C)n1 (stereo not given)	-3.3	1.12	1.9	3.4	-3.4	1.2	x	x
Cc1ccc(/C=N\NC(=O)/C(=C\Nc2nccc(C)n2)NC(=O)c2ccccc2)cc1	0.0	0.2	0.0	x	x	-7.6	x	x
O=C(Nc1cc(S(=O)(=O)N2CCOCC2)ccc1N1CCCCC1)c1ccccc1Br	x	x	-3.9	-3.0	3.0	-2.0	x	x
CCN1C(=O)C(=O)N(CC(=O)Nc2cccc(C(F)(F)F)c2)C1=O	x	x	3.4	13.1	-13.1	44.0*	-0.7	-4.4
COc1ccccc1C(=O)COC(=O)c1cc(S(=O)(=O)N2CCCCC2)ccc1N1CCOCC1	-1.1	x	-0.4	3.1	-3.1	17.5*	-0.3	-0.7
COC(CNC(=O)c1ccc2c(c1)nc(C)n2-c1ccc(F)c(F)c1)OC	-6.2	0.05	-0.9	-10.8	10.8	15.0*	-0.8	-2.6
O=C1N2CCCc3cccc(c32)C12Nc1ccccc1S2 (stereo not given)	-28.7	-0.24	x	-5.6	5.6	20.9*	-0.5	-5.9
COc1cc2c(cc1OC)-c1cc(Nc3ccccc3C)nc(=O)n1CC2	-7.3	x	7.1	-32.3	32.3	17.9*	-0.5	0.2
CCc1ccc2cc3c(cc2n1)C(=O)c1ccccc1-3	x	x	x	x	x	-7.9	x	x
COc1cc(NC(=O)CN2C(=O)C(c3ccccc3)=NC2(C)C)cc(OC)c1	8.1	0.87	-3.5	25.4	-25.4	28.1*	-0.5	-3.5
